According to ChEMBL document CHEMBL1165856, “Naftifine-analogues as anti-Trypanosoma cruzi agents” (Eur J Med Chem, 2010):
Values after ≈ are worked out from the molar mass of the structure shown. Values joined by “and” are separate entries in the source; they are usually repeats but may differ in a detail not shown here. Equal entries are not always repeated.

Columns and labels:
[1] = system: Trypanosoma cruzi; assay: Antitrypanosomal activity against Trypanosoma cruzi Tulahuen 2; type: functional; conditions: read-out: ID50 (the source's name)
Method in brief: (§1)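 Epimastigotes were grown at 28 °C in BHI-tryptose with 5% FBS. Stationary-phase parasites are inoculated at 8 × 10⁶ cells/mL into medium containing increasing drug concentrations from DMSO stock (final DMSO ≤0.4%; vehicle control). Growth is followed by A600. ID50 is the concentration that halves the day-5 absorbance ratio relative to control.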

[2] = system: Trypanosoma cruzi; assay: Antitrypanosomal activity against Trypanosoma cruzi CL Brener; type: functional; conditions: read-out: ID50 (the source's name); method in brief: as §1
[3] = Cytotoxicity against mouse J774 cells after 48 hrs by MTT assay; type: cell-based; conditions: read-out: ID50
Method in brief: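 J-774 macrophages were seeded at 1 × 10⁵ cells/well in RPMI 1640 with 20% heat-inactivated FCS and left to attach for 48 h at 37 °C in 5% CO₂. Cells were then exposed to compounds for 48 h. MTT was added at 0.4 mg/mL final, formazan was dissolved in DMSO, and A595 was read. ID50 is the concentration cutting control absorbance by 50%, averaged over three experiments.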

[4] = Selectivity index, ratio of ID50 for mouse J774 cells to ID50 for Trypanosoma cruzi Tulahuen 2; type: toxicity, cell-based; conditions: J774 cells versus Trypanosoma cruzi Tulahuen 2
Method in brief: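 Selectivity index is the ID50 in J-774 macrophages (48 h MTT) divided by the ID50 against Tulahuen 2 epimastigotes (day-5 A600 growth).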

[5] = system: Candida albicans; assay: Antifungal activity against Candida albicans ATCC 10231 after 48 hrs; type: functional; conditions: ATCC 10231, 48 h
Method in brief: (§2)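 CLSI M27-A2 broth microdilution in RPMI 1640 buffered to pH 7.0 with MOPS. Inoculum is 10³ CFU/mL from Sabouraud-grown yeasts. Compound is two-fold serially diluted, final DMSO ≤1%. Incubated at 35 °C in a moist, dark chamber and read visually at 48 h. MIC is the lowest concentration giving total growth inhibition.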

[6] = system: Candida tropicalis; assay: Antifungal activity against Candida tropicalis C 131 2000 after 48 hrs; type: functional; method in brief: as §2
[7] = system: Saccharomyces cerevisiae; assay: Antifungal activity against Saccharomyces cerevisiae ATCC 9763 after 48 hrs; type: functional; conditions: ATCC 9763, 48 h; method in brief: as §2
[8] = system: Cryptococcus neoformans; assay: Antifungal activity against Cryptococcus neoformans ATCC 32264 after 48 hrs; type: functional; method in brief: as §2
[9] = system: Aspergillus fumigatus; assay: Antifungal activity against Aspergillus fumigatus ATCC 26934 after 48 hrs; type: functional; conditions: ATCC 26934, 48 h
Method in brief: (§3)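 Aspergillus spp. were tested by CLSI M38-A broth microdilution in RPMI 1640 with MOPS at pH 7.0. Spore inoculum is 10³ CFU/mL, with two-fold compound dilutions and final DMSO ≤1%. Incubated at 35 °C in a moist, dark chamber. MIC is read visually as total growth inhibition, at a time set by growth of the control fungus.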

[10] = system: Aspergillus flavus; assay: Antifungal activity against Aspergillus flavus ATCC 9170 after 48 hrs; type: functional; conditions: ATCC 9170, 48 h; method in brief: as §3
[11] = system: Aspergillus niger; assay: Antifungal activity against Aspergillus niger ATCC 9029 after 48 hrs; type: functional; conditions: ATCC 9029, 48 h; method in brief: as §3
[12] = system: Nannizzia gypsea; assay: Antifungal activity against Microsporum gypseum C 115 after 48 hrs; type: functional; conditions: C 115, 48 h
Method in brief: (§4)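 Dermatophytes were tested by CLSI M38-A microdilution in MOPS-buffered RPMI 1640 at pH 7.0. Inoculum is 10³ CFU/mL, with two-fold serial compound dilutions and final DMSO ≤1%. Trays are kept at 28–30 °C in a moist, dark chamber. MIC is the lowest concentration with total growth inhibition, read visually when control growth allows.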

[13] = system: Trichophyton rubrum; assay: Antifungal activity against Trichophyton rubrum C 113 after 48 hrs; type: functional; conditions: C 113, 48 h; method in brief: as §4
[14] = system: Trichophyton mentagrophytes; assay: Antifungal activity against Trichophyton mentagrophytes ATCC 9972 after 48 hrs; type: functional; conditions: ATCC 9972, 48 h; method in brief: as §4
[15] = Candida tropicalis, C 131 2000, 48 h, read-out: MIC

IC50 [1] [µM] | IC50 [2] [µM] | MIC [5] [µg/mL] | MIC [6, 15] [µg/mL] | MIC [7] [µg/mL] | MIC [9] [µg/mL] | MIC [10] [µg/mL] | MIC [11] [µg/mL] | MIC [12] [µg/mL] | MIC [13] [µg/mL] | MIC [14] [µg/mL] | Compound | CC50 at 48 h [3] [µM] | selectivity ratio [4] | MFC [12] [µg/mL] | MFC [13] [µg/mL] | MFC [14] [µg/mL] | other results
3.8 | 7.9 | 125 (≈ 268 µM) | 125 (≈ 268 µM) | 62.5 (≈ 134 µM) | > 250 | > 250 | > 250 | 62.5 (≈ 134 µM) | 62.5 (≈ 134 µM) | 62.5 (≈ 134 µM) | COc1nn(CCOCCN2CCN(C/C=C/c3ccccc3)CC2)c2ccc([N+](=O)[O-])cc12 | < 100 | < 26.3 | 125 (≈ 268 µM) | 125 (≈ 268 µM) | 125 (≈ 268 µM) | MFC [5]: 125 µg/mL (≈ 268 µM); MIC [6]: 125 µg/mL (≈ 268 µM); MFC [7]: 62.5 µg/mL (≈ 134 µM); MFC ([8]; Cryptococcus neoformans, ATCC 32264, 48 h): 62.5 µg/mL (≈ 134 µM); MIC ([8]; Cryptococcus neoformans, ATCC 32264, 48 h, read-out: MIC): 62.5 µg/mL (≈ 134 µM)
10.6 | 4.5 | > 250 | > 250 | > 250 | > 250 | > 250 | > 250 | 62.5 (≈ 116 µM) | 62.5 (≈ 116 µM) | 62.5 (≈ 116 µM) | O=[N+]([O-])c1ccc2c(c1)c(OCc1ccccc1)nn2CCCCCN1CCN(C/C=C/c2ccccc2)CC1 | < 100 | < 9.4 | 125 (≈ 232 µM) | 125 (≈ 232 µM) | 125 (≈ 232 µM) | MIC [8]: 62.5 µg/mL and 31.2 µg/mL
22.6 | 16.9 |  |  |  |  |  |  |  |  |  | CN(C/C=C/c1ccccc1)Cc1ccc2no[n+]([O-])c2c1 | < 100 | < 4.4 |  |  |  | 
